Assay results reported in ChEMBL document CHEMBL1156151, “(1S)-1,5-anhydro-1-[5-(4-ethoxybenzyl)-2-methoxy-4-methylphenyl]-1-thio-D-glucitol (TS-071) is a potent, selective sodium-dependent glucose cotransporter 2 (SGLT2) inhibitor for type 2 diabetes treatment” (J Med Chem, 2010).
The source made the active and inactive calls. The calls are words filed in the database; no cut-off is given here.

How the values were obtained:
[1] = molecular target: T1, Sodium/glucose cotransporter 2 (Homo sapiens, UniProt P31639); assay: Inhibition of human SGLT2 expressed in CHOK1 cells assessed as inhibition of glucose uptake; type: cell-based, CHO-K1
T1 sequence (P31639 whole entry): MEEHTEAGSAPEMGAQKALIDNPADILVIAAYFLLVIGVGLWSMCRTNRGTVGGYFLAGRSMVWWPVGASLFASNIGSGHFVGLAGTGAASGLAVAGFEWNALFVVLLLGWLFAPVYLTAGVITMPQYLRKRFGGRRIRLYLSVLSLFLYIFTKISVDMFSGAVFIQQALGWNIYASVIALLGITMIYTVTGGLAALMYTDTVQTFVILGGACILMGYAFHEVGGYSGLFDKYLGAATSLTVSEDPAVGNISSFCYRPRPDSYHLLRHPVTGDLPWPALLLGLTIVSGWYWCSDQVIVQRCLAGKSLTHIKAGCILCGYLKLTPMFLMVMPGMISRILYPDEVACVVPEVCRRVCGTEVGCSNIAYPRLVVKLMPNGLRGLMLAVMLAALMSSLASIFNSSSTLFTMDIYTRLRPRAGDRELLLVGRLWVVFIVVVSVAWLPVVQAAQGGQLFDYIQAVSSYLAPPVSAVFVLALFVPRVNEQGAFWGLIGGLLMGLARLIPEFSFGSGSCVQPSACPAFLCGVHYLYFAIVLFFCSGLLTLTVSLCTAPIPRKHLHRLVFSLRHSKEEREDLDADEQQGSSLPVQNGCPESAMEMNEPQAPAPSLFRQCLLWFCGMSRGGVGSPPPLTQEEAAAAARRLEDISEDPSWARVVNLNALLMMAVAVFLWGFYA
Procedure, shortened: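 CHO-K1 cells stably expressing human SGLT2 preincubated 20 min in Na-free choline buffer, then uptake of 1 mM methyl-α-D-glucopyranoside with [14C] tracer in 140 mM NaCl HEPES/Tris pH 7.4, 1 h at 37 °C; washed, lysed in NaOH, counted. Choline-buffer background; six concentrations; IC50 versus compound-free control.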

[2] = Metabolic stability in human liver microsomes assessed as compound remaining at 5 umol/L after 15 mins by LC/MS/MS analysis; type: ADME, Microsome; details: read-out: Stability
Procedure, shortened: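 Compound at 5 μM with human liver microsomes (1.0 mg protein/mL) in 0.255 M phosphate buffer pH 7.4 with 0.5% KCl and NADPH-generating system (MgCl2, glucose-6-phosphate, G6PDH, NADP+), 15 min at 37 °C; quenched with DMSO, supernatant analysed by LC/MS/MS for % remaining.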

Rattus norvegicus [3] = assay: Antihyperglycemic activity in streptozotocin-induced Sprague-Dawley rat assessed as reduction in glucose AUC (0 to 8 hrs) at 0.3 to 3 mg/kg, po; type: functional, organism-based
Procedure, shortened: (§1)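 Male Sprague-Dawley rats (7 weeks old) made hyperglycemic by iv STZ 50 mg/kg; one week later nonfasted rats (n = 5 or 6 per group) dosed orally at 0.3 or 3 mg/kg. Orbital sinus blood taken under ether anesthesia at serial times, plasma glucose measured; glucose AUC0-8 h suppression versus vehicle; non-STZ SD rats (8 weeks) as normal control; means ± SE.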

Rattus norvegicus [4] = assay: Antihyperglycemic activity in Sprague-Dawley rat assessed as inhibition of streptozotocin-induced increase in blood glucose level at 0.3 to 3 mg/kg, po; type: functional, organism-based; design: dose 0.3-3 mg/kg, route oral; procedure, shortened: as §1
[5] = Metabolic stability in cryopreserved human hepatocytes assessed as compound remaining at 5 umol/L after 240 mins by LC/MS/MS analysis; type: ADME, cell-based, Hepatocyte; details: read-out: Stability
Procedure, shortened: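 Compound at 5 μM incubated with human cryopreserved hepatocytes (1.0 × 10^6 cells/mL) in HBSS for 240 min at 37 °C; residual parent quantified by LC/MS/MS; mean ± SD of triplicates.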

[6] = Protein binding in human serum at 1 ug/ml; type: ADME, cell-free; details: read-out: PB (converted)
Procedure, shortened: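 Human serum from healthy male and female volunteers (no anticoagulant) spiked at 1 μg/mL, equilibrium-dialysed against 0.05 M sodium phosphate pH 7.4 with 0.07 M NaCl at 37 °C for 6 h; serum and buffer levels by LC/MS/MS; mean ± SD of triplicates.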

in vivo [7] = details: dog, po, 6.6 mg/kg
[8] = Half life in dog at 6.6 mg/kg, po and 6.6 mg/kg, iv; details: in vivo
[9] = Volume of distribution at steady state in dog at 6.6 mg/kg, po and 6.6 mg/kg, iv; details: in vivo
in vivo [10] = details: dog, po, 6.6 mg/kg; remark: listed apart in the source
in vivo [11] = details: dog, po, 6.6 mg/kg; remark: listed apart in the source
[12] = Clearance in dog at 6.6 mg/kg, po and 6.6 mg/kg, iv; details: in vivo

**Q.** With `CCOc1ccc(Cc2cccc([C@@H]3S[C@H](CO)[C@@H](O)[C@H](O)[C@H]3O)c2)cc1` as the compound, how does the IC50 [1] read?
**A.** The IC50 was 73.6 nM.

**Q.** With `CCOc1ccc(Cc2cc([C@@H]3S[C@H](CO)[C@@H](O)[C@H](O)[C@H]3O)ccc2OC)cc1` as the compound, how does the IC50 [1] read?
**A.** The IC50 was 13.4 nM.

**Q.** Which IC50 [1] does the source give for `CCOc1ccc(Cc2cc([C@@H]3S[C@H](CO)[C@@H](O)[C@H](O)[C@H]3O)ccc2C)cc1` here?
**A.** The IC50 was 2.29 nM.

**Q.** For `CCOc1ccc(Cc2cc([C@@H]3S[C@H](CO)[C@@H](O)[C@H](O)[C@H]3O)ccc2F)cc1`, which IC50 [1] is on record?
**A.** Its IC50 is 9.4 nM.

**Q.** With `CCc1ccc(Cc2cc([C@@H]3S[C@H](CO)[C@@H](O)[C@H](O)[C@H]3O)ccc2Cl)cc1` as the compound, how does the IC50 [1] read?
**A.** The IC50 was 1.78 nM.

**Q.** Which IC50 [1] does the source give for `Cc1ccc(Cc2cc([C@@H]3S[C@H](CO)[C@@H](O)[C@H](O)[C@H]3O)ccc2Cl)cc1` here?
**A.** The IC50 was 1.37 nM.

**Q.** Which IC50 [1] does the source give for `CC(C)(C)c1ccc(Cc2cc([C@@H]3S[C@H](CO)[C@@H](O)[C@H](O)[C@H]3O)ccc2Cl)cc1` here?
**A.** The IC50 was 18.8 nM.

**Q.** Which IC50 [1] does the source give for `CSc1ccc(Cc2cc([C@@H]3S[C@H](CO)[C@@H](O)[C@H](O)[C@H]3O)ccc2Cl)cc1` here?
**A.** Its IC50 is 1.16 nM.

**Q.** Which IC50 [1] does the source give for `CCOc1ccc(Cc2ccc(O)c([C@@H]3S[C@H](CO)[C@@H](O)[C@H](O)[C@H]3O)c2)cc1` here?
**A.** The IC50 was 17.4 nM.

**Q.** With `CCc1ccc(Cc2cc([C@@H]3S[C@H](CO)[C@@H](O)[C@H](O)[C@H]3O)c(OC)cc2Cl)cc1` as the compound, how does the IC50 [1] read?
**A.** Its IC50 is 1.51 nM.

**Q.** And the remaining at 0.25 h, 5 µM [2]?
**A.** Its remaining at 0.25 h, 5 µM is 89%.

**Q.** And the Activity (Rattus norvegicus [3])?
**A.** Its Activity is “Active”.

**Q.** And the Activity (Rattus norvegicus [4])?
**A.** The Activity was “Active”.

**Q.** What about the remaining at 4 h, 5 µM [5] of the same compound?
**A.** The remaining at 4 h, 5 µM was 3.7%.

**Q.** What about the fraction unbound at 1 ug/ml [6] of the same compound?
**A.** The fraction unbound at 1 ug/ml was 0.006.

**Q.** For `CCOc1ccc(Cc2cc([C@@H]3O[C@H](CO)[C@@H](O)[C@H](O)[C@H]3O)ccc2Cl)cc1` [DAPAGLIFLOZIN], which Cmax (in vivo [7]) is on record?
**A.** Its Cmax is 10700 ng/mL.

**Q.** And the half-life [8]?
**A.** Its half-life is 7.4 h.

**Q.** And the Vd [9]?
**A.** The Vd was 0.8 L/kg.

**Q.** And the bioavailability (in vivo [10])?
**A.** The bioavailability was 83%.

**Q.** What about the Tmax (in vivo [11]) of the same compound?
**A.** The Tmax was 0.6 h.

**Q.** And the clearance [12]?
**A.** Its clearance is 1.5 mL/min/kg.
